{"data": "Published values gathered from unrelated publications", "target": "Serine/threonine-protein kinase 24 (STK24, Homo sapiens, UniProt Q9Y6E0)", "note": "Lines come from different studies, so protocols differ."}
{"SMILES": "CC(C)(C)c1nc2c(s1)c1nc(N)ncc1c1ccc(NS(=O)(=O)c3c(F)cccc3F)c(F)c12", "test": "enzyme activity, inhibitor, radiometric", "setting": "1 µM", "endpoint": "remaining activity", "result": "28%"}
{"SMILES": "Nc1c(C(=O)NCc2ccc(C(=O)NCCCC3CCCCC3)cc2)cnn1-c1ccccc1", "test": "cell-free assay, competition with immobilised ligand", "setting": "0.1 µM", "endpoint": "remaining binding", "result": "91%"}
{"SMILES": "CN1CC(Oc2cnc(C#N)cc2-c2ccn3nc(NC(=O)C4CC4)cc3c2)C1", "test": "enzyme activity, inhibitor", "setting": "1 µM", "endpoint": "inhibition", "result": "6%"}
{"SMILES": "COc1cc2ncnc(Nc3ccc(Oc4ccccc4)c(C)c3C)c2cc1OC", "test": "enzyme activity, inhibitor", "setting": "1 µM", "endpoint": "inhibition", "result": "10%"}
{"SMILES": "C[C@H](NC(=O)c1cnc2n1[C@](C)(Cc1ccc(C#N)cc1)C(=O)N2c1cc(Cl)c(F)c(Cl)c1)C(=O)NC1(c2ccccn2)CC1", "test": "cell-free assay, competition with immobilised ligand", "setting": "1 µM", "endpoint": "remaining binding", "result": "100%"}
{"SMILES": "COc1cc(Nc2c(C#N)cnc3cc(OCCCN4CCN(C)CC4)c(OC)cc23)c(Cl)cc1Cl", "test": "cell-free assay", "setting": "0.5 µM", "endpoint": "remaining signal", "result": "11%"}
{"SMILES": "c1ccc(CNc2nc(N3CCOc4ccccc43)nc3c2CCCC3)cc1", "test": "target engagement in cells, inhibitor, chemoproteomics", "setting": "20 mM", "endpoint": "inhibition", "result": "-7%"}
{"SMILES": "Cn1c2c(c3ccc(Cl)c(Cl)c31)C(C#N)C1(CCOCC1)NC2=O (stereo not drawn)", "test": "thermal stability, DSF", "setting": "10 µM", "endpoint": "ΔTm", "result": "-0.3 °C"}
{"SMILES": "O=C(Nc1cnn(-c2csc(C(=O)NC3COC3)c2)c1)Nc1ccccc1Cl", "test": "enzyme activity, inhibitor", "setting": "5 µM", "endpoint": "remaining activity", "result": "113%"}
{"SMILES": "Cc1ccc(NC(=O)c2ccc(C)c(C(F)(F)F)c2)cc1C#Cc1nn(C2CCC(O)CC2)c2ncnc(N)c12 (stereo not drawn)", "test": "cell-free assay", "setting": "10 µM", "endpoint": "remaining signal", "result": "114%"}
{"SMILES": "Cn1c2c(c3ccc(Cl)c(Cl)c31)C(C#N)C1(CCNCC1)NC2=O (racemic)", "test": "thermal stability, DSF", "setting": "10 µM", "endpoint": "ΔTm", "result": "-0.7 °C"}
{"SMILES": "CC1=C(C#N)C(c2ccc3c(c2)c(NC(=O)c2ccccc2C)nn3C)C(C#N)=C(C)N1", "test": "cell-free assay, competition with immobilised ligand", "setting": "1 µM", "endpoint": "remaining binding", "result": "100%"}
{"SMILES": "COc1cc2ncnc(Nc3ccc(F)c(Cl)c3)c2cc1OCCCN1CCOCC1", "test": "cell-free assay", "setting": "0.5 µM", "endpoint": "remaining signal", "result": "102%"}
{"SMILES": "Cc1sc(C(=O)NC2COC2)cc1-n1cc(NC(=O)Nc2c(F)cccc2Cl)cn1", "test": "enzyme activity, inhibitor", "setting": "10 µM", "endpoint": "remaining activity", "result": "67.3%"}
{"SMILES": "COc1ccc2c(c1)O[C@H](c1ccc(OC)c(OC)c1)C[C@@H]2NC(=O)C1(c2ccc3c(c2)OC(F)(F)O3)CC1", "test": "cell-free assay, competition with immobilised ligand", "setting": "1 µM", "endpoint": "remaining binding", "result": "92%"}
{"SMILES": "Cc1cnc(NC2CCOCC2)nc1-n1cnc(C(=O)NC(CN)c2cc(F)cc(Cl)c2)c1 (stereo not drawn)", "test": "enzyme activity, inhibitor, radiometric", "setting": "1 µM", "endpoint": "remaining activity", "result": "32%"}
{"SMILES": "COc1ccc2c(O[C@@H]3C[C@H]4C(=O)N[C@]5(C(=O)O)CC5/C=C\\CCCCC[C@H](NC(=O)OC5CCCC5)C(=O)N4C3)cc(-c3csc(NC(=O)C(C)C)n3)nc2c1C (stereo partly drawn)", "test": "cell-free assay, competition with immobilised ligand", "setting": "1 µM", "endpoint": "remaining binding", "result": "100%"}
{"SMILES": "CN1CCC2(CC1)NC(=O)c1c(c3ccc(Cl)c(Cl)c3n1C)C2C#N (racemic)", "test": "thermal stability, DSF", "setting": "10 µM", "endpoint": "ΔTm", "result": "-0.6 °C"}
{"SMILES": "Oc1ccc(-c2nc(-c3ccncc3)c(-c3ccc(F)cc3)[nH]2)cc1", "test": "cell-free assay", "setting": "0.5 µM", "endpoint": "remaining signal", "result": "95.2%"}
{"SMILES": "CNC(=O)c1cc(Oc2ccc(NC(=O)Nc3ccc(Cl)c(C(F)(F)F)c3)cc2)ccn1", "test": "enzyme activity, inhibitor", "setting": "0.3 µM", "endpoint": "inhibition", "result": "-9%"}
{"SMILES": "CCN1CCN(Cc2ccc(NC(=O)c3ccc(C)c(/C=C/c4cnc5[nH]ccc5c4OC)c3)cc2C(F)(F)F)CC1", "test": "target engagement in cells, inhibitor, chemoproteomics", "system": "A-375", "setting": "0.5 µM", "endpoint": "inhibition", "result": "-36.9%"}
{"SMILES": "Nc1ncnc2occ(-c3ccc(NC(=O)Nc4cc(C(F)(F)F)ccc4F)cc3)c12", "test": "cell-free assay, inhibitor", "setting": "20 µM", "endpoint": "remaining signal", "result": "4%"}
{"SMILES": "O=C1CCc2cc(Nc3cc(OC4CCOCC4)c([N+](=O)[O-])cc3Cl)ccc2N1", "test": "cell-free assay, competition with immobilised ligand", "setting": "1 µM", "endpoint": "remaining binding", "result": "97%"}
{"SMILES": "Cn1c2c(c3ccc(Cl)c(Cl)c31)C(C#N)C(C)(C)NC2=O (stereo not drawn)", "test": "thermal stability, DSF", "setting": "10 µM", "endpoint": "ΔTm", "result": "0.6 °C"}
{"SMILES": "CCN1CCN(Cc2ccc(NC(=O)c3ccc(C)c(Oc4ccnc5[nH]ccc45)c3)cc2C(F)(F)F)CC1", "test": "target engagement in cells, inhibitor, chemoproteomics", "system": "A-375", "setting": "50 nM", "endpoint": "inhibition", "result": "-10.7%"}
{"SMILES": "Cn1cncc1C1=CN(c2ncnc3[nH]cnc23)CCS1", "test": "enzyme activity, inhibitor, radiometric", "setting": "50 nM", "endpoint": "inhibition", "result": "13.2%"}
{"SMILES": "CC(C)(O)[C@H]1CC[C@H](Nc2ccc3ncc(-c4cccc(C(F)(F)F)c4)n3n2)CC1", "test": "enzyme activity, inhibitor", "setting": "1 µM", "endpoint": "remaining activity", "result": "96.1%"}
{"SMILES": "COc1cccc2c(NCc3ccccc3)nc(-n3c(N)nc4ccccc43)nc12", "test": "target engagement in cells, inhibitor, chemoproteomics", "setting": "20 mM", "endpoint": "inhibition", "result": "-9.9%"}
{"SMILES": "NS(=O)(=O)c1cc(NC(=O)C2(c3ccccc3Cl)CC2)ccc1Oc1cccc(Cl)c1", "test": "cell-free assay, competition with immobilised ligand", "setting": "1 µM", "endpoint": "remaining binding", "result": "93%"}
{"SMILES": "Cc1ccc(Nc2nccc(N(C)c3ccc4c(C)n(C)nc4c3)n2)cc1S(N)(=O)=O", "test": "enzyme activity, inhibitor", "setting": "0.3 µM", "endpoint": "inhibition", "result": "-5%"}
{"SMILES": "O=C(O)[C@@H]1[C@@H](Cn2nnc3ccccc3c2=O)CC[C@H]1C(=O)c1ccc(OCCC2CCOCC2)cc1", "test": "cell-free assay, competition with immobilised ligand", "setting": "1 µM", "endpoint": "remaining binding", "result": "99%"}
{"SMILES": "Oc1cccc(-c2nc(N3CCOCC3)c3oc4ncccc4c3n2)c1", "test": "cell-free assay", "setting": "0.5 µM", "endpoint": "remaining signal", "result": "100%"}
{"SMILES": "CC/C(=N\\NC(=O)NCc1cccc(O)c1)c1ccc(O)c(C)c1O", "test": "enzyme activity, inhibitor", "setting": "0.1 µM", "endpoint": "inhibition", "result": "4.3%"}
